From ChEMBL document CHEMBL1157240, “Caminosides B-D, antimicrobial glycolipids isolated from the marine sponge Caminus sphaeroconia” (J Nat Prod, 2006)
Active and inactive are the calls of the source. The rule behind the calls is not given here.

Assays:
[1] = system: Escherichia coli; experiment: Antimicrobial activity against enteropathogenic Escherichia coli assessed as inhibition of type 3 secretion by gel electrophoresis; assay type: functional, organism-based
Procedure, shortened: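 EPEC cultured 24 h with test material, then centrifuged to give a bacterial pellet and a supernatant holding all secreted proteins. The pellet was inspected by eye, and samples that clearly shrank it were excluded as having general antibiotic or cytotoxic action.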

[2] = system: Enterococcus; experiment: Antimicrobial activity against vancomycin-resistant Enterococcus assessed per disk; assay type: functional
[3] = system: Globisporangium ultimum; experiment: Antimicrobial activity against Pythium ultimum assessed per disk; assay type: functional
[4] = system: Stenotrophomonas maltophilia; experiment: Antimicrobial activity against Xanthomonas maltophilia assessed per disk; assay type: functional
[5] = system: Staphylococcus aureus; experiment: Antimicrobial activity against methicillin-resistant Staphylococcus aureus assessed per disk; assay type: functional
[6] = system: Escherichia coli; experiment: Antimicrobial activity against Escherichia coli; assay type: functional, organism-based

CCCCCCCCC[C@H](CCCCCCCC(C)=O)O[C@@H]1O[C@H](CO)[C@@H](O)[C@H](O)[C@H]1O[C@@H]1O[C@H](CO[C@@H]2O[C@H](C)[C@H](O)[C@H](O)[C@@H]2O)[C@@H](OC(C)=O)[C@H](OC(=O)CCC)[C@H]1O[C@@H]1O[C@@H](C)[C@H](O)[C@@H](O)[C@@H]1O [CAMINOSIDES A]
Activity [1]: Active
IC50 [1]: 20 µM
MIC [2]: 12.5 µg
MIC [3]: 50 µg
MIC [4]: 25 µg
MIC [5]: 12.5 µg
Activity [6]: inactive

CCCCCCCCC[C@H](CCCCCCCC(C)=O)O[C@@H]1O[C@H](COC(C)=O)[C@@H](OC(C)=O)[C@H](OC(C)=O)[C@H]1O[C@@H]1O[C@H](CO[C@@H]2O[C@H](C)[C@H](OC(C)=O)[C@H](OC(C)=O)[C@@H]2OC(C)=O)[C@@H](OC(C)=O)[C@H](OC(=O)CCC)[C@H]1O[C@@H]1O[C@@H](C)[C@H](OC(C)=O)[C@@H](OC(C)=O)[C@@H]1OC(C)=O [CAMINOSIDE A PERACETATE]
Activity [1]: inactive
MIC [2]: >100 µg
MIC [3]: >100 µg
MIC [4]: >25 µg
MIC [5]: >100 µg

CCCCCCCCC[C@H](CCCCCCCC(C)=O)O[C@@H]1O[C@H](CO)[C@@H](O)[C@H](O)[C@H]1O[C@@H]1O[C@H](CO[C@@H]2O[C@H](C)[C@H](O)[C@H](O)[C@@H]2O)[C@@H](OC(C)=O)[C@H](OC(=O)CCC)[C@H]1O[C@@H]1O[C@@H](C)[C@H](O)[C@@H](OC(=O)CCC)[C@@H]1O
IC50 [1]: 20 µM
